Reference: paper PMC3995353 (Biopolymers, 2014)

Test system: Chinese Hamster Ovary (CHO) cells
Test: Cytotoxicity, MTT assay in CHO cells
Type: cell-based
Conditions: 5 μM, 48 hours
Outline: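 CHO cells seeded in 96-well plates, test compound added at concentrations up to 20 μM, then 48 h at 37°C, 5% CO2, humidified (cells adhere during incubation). MTT (50 μg/well) added for 6 h. Formazan dissolved in acidified isopropanol (90% isopropanol:10% Triton X-100:0.4% HCl), OD read at 550 nm as relative viability. Mean ± standard error, ≥3 experiments.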

## Melittin
  cell viability (positive control): complete loss of cell viability
